Activity calls are given as the source filed them. The rule behind the calls is not given here.
Legend:
[1] = Antioxidant activity assessed as inhibition of oxidation of chromogen (ABTS) measured per mmol/L of product by total antioxidant assay; format: functional
How it was run: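 Total antioxidant status kit: inhibition of ABTS oxidation by metmyoglobin and hydrogen peroxide, followed at 600 nm absorbance; antioxidant ability proportional to absorbance reduction, expressed as mM. Compounds tested at 1 mmol/L.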

VSMC = assay: Displacement of [125I]angiotensin II from angiotensin 2 receptor in Wistar rat VSMC cells by gamma-counter; format: cell-based; parameters: concentration or dose not given beside the values
How it was run: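 Rat aortic VSMC (collagenase-derived primary cultures, passages 3-5) resuspended in Tris-glucose-NaCl buffer pH 7.4 at 0.5 μg/μL protein; 125 μg protein incubated 45 min with 0.15 nM 125I-angiotensin II plus compound. Bound separated by centrifugation, pellet washed with cold 0.15 M NaCl, gamma counted; nonspecific binding with 10^-4 M angiotensin II.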

Rattus norvegicus [2] = assay: Antihypertensive activity in Wistar rat assessed as normalization of L-NAME-induced systolic blood pressure at 28 mg/kg/day, po for 4 weeks; format: functional, organism-based; details: Artery
How it was run: (§1)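 L-NAME (20 mg/kg/day, drinking water, 8 weeks) hypertensive two-month-old male Wistar rats; treatments in drinking water daily for the last 4 weeks. Systolic pressure by tail-cuff in conscious animals. At sacrifice heart weighed (corrected to body weight); aortic rings from descending thoracic aorta, formaldehyde-flushed, media thickness by planimetry. Mean ± SEM of 10 rats.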

Rattus norvegicus [3] = assay: Antihypertensive activity in Wistar rat assessed as normalization of L-NAME-induced heart weight at 20 mg/kg/day, po for 4 weeks in presence of L-NAME; format: functional, organism-based; details: 28 mg/kg, in the assay text read “28 mg/kg/day” for “20 mg/kg/day”; how it was run: as §1
Rattus norvegicus [4] = assay: Antihypertensive activity in Wistar rat assessed as normalization of L-NAME-induced heart weight at 28 mg/kg/day, po for 4 weeks in presence of L-NAME; format: functional, organism-based; how it was run: as §1
Rattus norvegicus [5] = assay: Antihypertensive activity in Wistar rat assessed as normalization of L-NAME-induced aorta thickness at 10 mg/kg/day, po for 4 weeks; format: functional, organism-based; how it was run: as §1
Rattus norvegicus [6] = assay: Antihypertensive activity in Wistar rat assessed as normalization of L-NAME-induced collagen 1 level in vessel walls at 28 mg/kg/day, po for 4 weeks in presence of losartan; format: functional, organism-based
How it was run: (§2)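 Male Wistar rats on L-NAME in drinking water (20 mg/kg/day) for 8 weeks, treatments in drinking water for the last 4 weeks. Thoracic aorta lysates run on SDS-PAGE and Western blotted for collagen type I, fibronectin or HNE-lysine, with β-tubulin as loading control; ECL detection, densitometry. Expressed as percent of basal; mean ± SEM of 10 experiments.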

Rattus norvegicus [7] = assay: Antihypertensive activity in Wistar rat assessed as normalization of L-NAME-induced fibronectin content in vessel walls at 28 mg/kg/day, po for 4 weeks in presence of losartan; format: functional, organism-based; how it was run: as §2
Rattus norvegicus [8] = assay: Antihypertensive activity in Wistar rat assessed as normalization of L-NAME-induced HNE-lysine accumulation in vessel walls at 28 mg/kg/day, po for 4 weeks in presence of losartan; format: functional, organism-based; how it was run: as §2
Rattus norvegicus [9] = assay: Plasma concentration in po dosed Wistar rat assessed as losartan level after 4 weeks; format: ADME, organism-based; details: in vivo, 672 h
How it was run: (§3)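 Separate groups of Wistar rats dosed in drinking water for 4 weeks (n = 4-6 per group), then sacrificed and plasma analyzed by HPLC-MS/MS (triple quadrupole, electrospray), isocratic MeOH/water with 0.1% formic acid, 40 °C. Two plasma samples per animal; mean ± SEM.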

Rattus norvegicus [10] = assay: Plasma concentration in po dosed Wistar rat assessed as EXP-3174 level after 4 weeks; format: ADME, organism-based; details: in vivo, 672 h; how it was run: as §3
Rattus norvegicus [11] = assay: Plasma concentration in po dosed Wistar rat assessed as 3-(3,4-Dihydroxy-phenyl)propionic Acid 2-butyl-5-chloro-3-[2'-(2H-tetrazol-5-yl)-biphenyl-4-ylmethyl]-3H-imidazol-4-ylmethylester level after 4 weeks; format: ADME, organism-based; details: in vivo, 672 h; how it was run: as §3
Rattus norvegicus [12] = assay: Antihypertensive activity in L-NAME-induced Wistar rat assessed as decrease in blood glucose level at 28 mg/kg/day, po for last 4 weeks measured after 8 weeks; format: functional
How it was run: (§4)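 Two-month-old male Wistar rats given L-NAME in drinking water (20 mg/kg/day) for 8 weeks. From week 4, treatment is given daily in drinking water during 12.00–18.00 h, at the dose stated in the line. Ten rats per group. Sacrificed under halothane between 9.00 and 10.00 h. Serum is measured on an automatic analyzer. Mean ± SEM, nonparametric statistics.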

Rattus norvegicus [13] = assay: Antihypertensive activity in L-NAME-induced Wistar rat assessed as decrease in blood cholesterol level at 28 mg/kg/day, po for last 4 weeks measured after 8 weeks; format: functional; how it was run: as §4
Rattus norvegicus [14] = assay: Antihypertensive activity in L-NAME-induced Wistar rat assessed as decrease in blood triglyceride level at 28 mg/kg/day, po for last 4 weeks measured after 8 weeks; format: functional; how it was run: as §4
Rattus norvegicus [15] = assay: Antihypertensive activity in L-NAME-induced Wistar rat assessed as decrease in blood calcium level at 28 mg/kg/day, po for last 4 weeks measured after 8 weeks; format: functional; how it was run: as §4
Rattus norvegicus [16] = assay: Antihypertensive activity in L-NAME-induced Wistar rat assessed as decrease in blood protein level at 28 mg/kg/day, po for last 4 weeks measured after 8 weeks; format: functional; how it was run: as §4
Rattus norvegicus [17] = assay: Antihypertensive activity in L-NAME-induced Wistar rat assessed as decrease in blood LDH level at 28 mg/kg/day, po for last 4 weeks measured after 8 weeks; format: functional; how it was run: as §4
Rattus norvegicus [18] = assay: Antihypertensive activity in L-NAME-induced Wistar rat assessed as decrease in blood AST level at 28 mg/kg/day, po for last 4 weeks measured after 8 weeks; format: functional; how it was run: as §4
Rattus norvegicus [19] = assay: Antihypertensive activity in L-NAME-induced Wistar rat assessed as decrease in blood ALT level at 28 mg/kg/day, po for last 4 weeks measured after 8 weeks; format: functional; how it was run: as §4
Rattus norvegicus [20] = assay: Antihypertensive activity in L-NAME-induced Wistar rat assessed as decrease in blood creatinine level at 28 mg/kg/day, po for last 4 weeks measured after 8 weeks; format: functional; how it was run: as §4
Rattus norvegicus [21] = assay: Antihypertensive activity in L-NAME-induced Wistar rat assessed as decrease in blood urea level at 28 mg/kg/day, po for last 4 weeks measured after 8 weeks; format: functional; how it was run: as §4
Rattus norvegicus [22] = assay: Antihypertensive activity in L-NAME-induced Wistar rat assessed as decrease in blood Na+ level at 28 mg/kg/day, po for last 4 weeks measured after 8 weeks; format: functional; how it was run: as §4
Rattus norvegicus [23] = assay: Antihypertensive activity in L-NAME-induced Wistar rat assessed as decrease in blood […] level at 28 mg/kg/day, po for last 4 weeks measured after 8 weeks; format: functional; how it was run: as §4
[24] = Solubility in water assessed as nonhydrolzed drug level after 2 days; format: physicochemical; details: read-out: Activity

For CCCCc1nc(Cl)c(COC(=O)CCc2ccc(O)c(O)c2)n1Cc1ccc(-c2ccccc2-c2nnn[nH]2)cc1, the Activity [1] was 0.31 mmol/L, the Activity (VSMC) was 59% and the Activity (Rattus norvegicus [2]) was “Active”. The Activity (Rattus norvegicus [3]) was “Active”, the Activity (Rattus norvegicus [4]) was “Active” and the Activity (Rattus norvegicus [5]) was “inactive”. The Activity (Rattus norvegicus [6]) was “Active”, the Activity (Rattus norvegicus [7]) was “Active” and the Activity (Rattus norvegicus [8]) was “Active”. For the same molecule, the concentration (Rattus norvegicus [9]) was 8 nM, the concentration (Rattus norvegicus [10]) was 13 nM and the concentration (Rattus norvegicus [11]) was 171 nM. It also gave an Activity (Rattus norvegicus [12]) of 154 mg/dL, an Activity (Rattus norvegicus [13]) of 52 mg/dL and an Activity (Rattus norvegicus [14]) of 52 mg/dL. For the same molecule, the Activity (Rattus norvegicus [15]) was 8.6 mg/dL, the Activity (Rattus norvegicus [16]) was 4.5 g/dL and the Activity (Rattus norvegicus [17]) was 561 IU/L. The Activity (Rattus norvegicus [18]) was 83 IU/L, the Activity (Rattus norvegicus [19]) was 24 IU/L and the Activity (Rattus norvegicus [20]) was 0.42 mg/dL. For the same molecule, the Activity (Rattus norvegicus [21]) was 24 mg/dL, the Activity (Rattus norvegicus [22]) was 151 mmol/L and the Activity (Rattus norvegicus [23]) was 4.6 mmol/L. For the same molecule, the remaining at 48 h [24] was 95.9%.
With CCCCc1ncc(COC(=O)c2cc(OC)c(O)c(OC)c2)n1Cc1ccc(-c2ccccc2-c2nnn[nH]2)cc1 the Activity [1] was 0.31 mmol/L and the Activity (VSMC) was 66%.
CCCCc1nc(Cl)c(CO)n1Cc1ccc(-c2ccccc2-c2nn[nH]n2)cc1 [LOSARTAN] gave a concentration (Rattus norvegicus [9]) of 24.4 nM and a concentration (Rattus norvegicus [10]) of 39 nM.
Molecule CCCCc1nc(Cl)c(COC(=O)C2(C)CCc3c(C)c(O)c(C)c(C)c3O2)n1Cc1ccc(-c2ccccc2-c2nnn[nH]2)cc1 (stereo not drawn) has an Activity [1] of 0.25 mmol/L and an Activity (VSMC) of 68%.
With CCCCc1ncc(COC(=O)C2(C)CCc3c(C)c(O)c(C)c(C)c3O2)n1Cc1ccc(-c2ccccc2-c2nnn[nH]2)cc1 (stereo not drawn) the Activity [1] was 0.27 mmol/L and the Activity (VSMC) was 65%.
